Data from ChEMBL document CHEMBL2390927, “Design, synthesis and antimicrobial evaluation of novel benzimidazole type of Fluconazole analogues and their synergistic effects with Chloromycin, Norfloxacin and Fluconazole” (2013).
Values after ≈ are worked out from the molar mass of the structure shown.

What was measured:
[1] = system: Candida; experiment: Antifungal activity against Candida mycoderma after 24 hrs by two-fold serial dilution method; assay type: functional
Outline: (§1)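 Spore suspension in sterile distilled water from one-day-old cultures on Sabouraud agar, final 1–5 × 10³ spore mL⁻¹. Compound stocks diluted in sterile RPMI 1640 as two-fold serial dilutions in microdilution plates. MIC is the lowest concentration completely inhibiting growth. Growth monitored visually and spectrophotometrically, in triplicate.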

[2] = system: Saccharomyces cerevisiae; experiment: Potentiation of fluconazole-induced antifungal activity against Saccharomyces cerevisiae at 4 times MIC after 24 hrs by two-fold serial dilution method; assay type: functional
[3] = system: Staphylococcus aureus; experiment: Potentiation of norfloxacin-induced antibacterial activity against Staphylococcus aureus ATCC 6538 at MIC after 24 hrs by two-fold serial dilution method; assay type: functional
[4] = system: Pseudomonas aeruginosa; experiment: Potentiation of chloromycin-induced antibacterial activity against Pseudomonas aeruginosa ATCC 27853 at 2 times MIC after 24 hrs by two-fold serial dilution method; assay type: functional
[5] = system: Staphylococcus aureus; experiment: Potentiation of chloromycin-induced antibacterial activity against Staphylococcus aureus ATCC 6538 at MIC after 24 hrs by two-fold serial dilution method; assay type: functional
[6] = system: Saccharomyces cerevisiae; experiment: Antifungal activity against Saccharomyces cerevisiae after 24 hrs by two-fold serial dilution method; assay type: functional; outline: as §1
[7] = system: Micrococcus luteus; experiment: Potentiation of chloromycin-induced antibacterial activity against Micrococcus luteus ATCC 4698 at 2 times MIC after 24 hrs by two-fold serial dilution method; assay type: functional
[8] = system: Micrococcus luteus; experiment: Antibacterial activity against Micrococcus luteus ATCC 4698 after 24 hrs by two-fold serial dilution method; assay type: functional; conditions: ATCC 4698, 24 h
Outline: (§2)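 MIC taken as the lowest concentration giving complete growth inhibition, by standard two-fold serial dilution in 96-well plates following NCCLS. Stocks in DMSO, diluted in Mueller–Hinton broth. Inoculum adjusted with sterile saline to 1 × 10⁵ CFU. DMSO with inoculum and no drug served as solvent control. Growth read visually and spectrophotometrically, in triplicate.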

[9] = system: Salmonella typhi; experiment: Antibacterial activity against Bacillus typhi after 24 hrs by two-fold serial dilution method; assay type: functional, Salmonella enterica subsp. enterica serovar Typhi; conditions: Salmonella enterica
Outline: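 Two-fold serial dilution in 96-well plates following NCCLS; compounds dissolved in DMSO as stocks, then diluted in Mueller-Hinton broth; bacterial suspension adjusted with sterile saline to 1 × 10⁵ CFU; MIC taken as lowest concentration completely inhibiting growth, monitored visually and spectrophotometrically; DMSO-plus-inoculum well as solvent control; triplicate.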

[10] = system: Bacillus; experiment: Potentiation of norfloxacin-induced antibacterial activity against Bacillus proteus ATCC 13315 at 2 times MIC after 24 hrs by two-fold serial dilution method; assay type: functional
[11] = system: Aspergillus flavus; experiment: Antifungal activity against Aspergillus flavus after 24 hrs by two-fold serial dilution method; assay type: functional; outline: as §1
[12] = system: Cyberlindnera jadinii; experiment: Potentiation of fluconazole-induced antifungal activity against Candida utilis at 8 times MIC after 24 hrs by two-fold serial dilution method; assay type: functional
[13] = system: Cyberlindnera jadinii; experiment: Antifungal activity against Candida utilis after 24 hrs by two-fold serial dilution method; assay type: functional; conditions: Williopsis jadinii; outline: as §1
[14] = system: Pseudomonas aeruginosa; experiment: Potentiation of norfloxacin-induced antibacterial activity against Pseudomonas aeruginosa ATCC 27853 at 2 times MIC after 24 hrs by two-fold serial dilution method; assay type: functional
[15] = system: Aspergillus flavus; experiment: Potentiation of fluconazole-induced antifungal activity against Aspergillus flavus at 4 times MIC after 24 hrs by two-fold serial dilution method; assay type: functional
[16] = system: Escherichia coli; experiment: Potentiation of norfloxacin-induced antibacterial activity against Escherichia coli JM109 at 2 times MIC after 24 hrs by two-fold serial dilution method; assay type: functional
[17] = system: Bacillus subtilis; experiment: Potentiation of chloromycin-induced antibacterial activity against Bacillus subtilis ATCC 21216 at 4 times MIC after 24 hrs by two-fold serial dilution method; assay type: functional
[18] = system: Escherichia coli; experiment: Potentiation of chloromycin-induced antibacterial activity against Escherichia coli JM109 at MIC after 24 hrs by two-fold serial dilution method; assay type: functional
[19] = system: Bacillus subtilis; experiment: Potentiation of norfloxacin-induced antibacterial activity against Bacillus subtilis ATCC 21216 at 2 times MIC after 24 hrs by two-fold serial dilution method; assay type: functional
[20] = system: Salmonella typhi; experiment: Potentiation of norfloxacin-induced antibacterial activity against Bacillus typhi at 4 times MIC after 24 hrs by two-fold serial dilution method; assay type: functional, Salmonella enterica subsp. enterica serovar Typhi
[21] = system: Candida albicans; experiment: Potentiation of fluconazole-induced antifungal activity against Candida albicans ATCC 76615 at 4 times MIC after 24 hrs by two-fold serial dilution method; assay type: functional
[22] = system: Candida albicans; experiment: Antifungal activity against Candida albicans ATCC 76615 after 24 hrs by two-fold serial dilution method; assay type: functional; conditions: ATCC 76615, 24 h; outline: as §1
[23] = system: Staphylococcus aureus; experiment: Antibacterial activity against methicillin-resistant Staphylococcus aureus N315 after 24 hrs by two-fold serial dilution method; assay type: functional; conditions: N315, 24 h
[24] = system: Pseudomonas aeruginosa; experiment: Antibacterial activity against Pseudomonas aeruginosa ATCC 27853 after 24 hrs by two-fold serial dilution method; assay type: functional; conditions: ATCC 27853, 24 h; outline: as §2
[25] = system: Bacillus; experiment: Potentiation of chloromycin-induced antibacterial activity against Bacillus proteus ATCC 13315 at 2 times MIC after 24 hrs by two-fold serial dilution method; assay type: functional
[26] = system: Micrococcus luteus; experiment: Potentiation of norfloxacin-induced antibacterial activity against Micrococcus luteus ATCC 4698 at 2 times MIC after 24 hrs by two-fold serial dilution method; assay type: functional
[27] = system: Staphylococcus aureus; experiment: Antibacterial activity against Staphylococcus aureus ATCC 6538 after 24 hrs by two-fold serial dilution method; assay type: functional; conditions: ATCC 6538, 24 h
[28] = system: Bacillus subtilis; experiment: Antibacterial activity against Bacillus subtilis ATCC 21216 after 24 hrs by two-fold serial dilution method; assay type: functional; conditions: ATCC 21216, 24 h; outline: as §2
[29] = system: Salmonella typhi; experiment: Potentiation of chloromycin-induced antibacterial activity against Bacillus typhi at 4 times MIC after 24 hrs by two-fold serial dilution method; assay type: functional, Salmonella enterica subsp. enterica serovar Typhi
[30] = system: Bacillus; experiment: Antibacterial activity against Bacillus proteus ATCC 13315 after 24 hrs by two-fold serial dilution method; assay type: functional; conditions: ATCC 13315, 24 h; outline: as §2
[31] = system: Candida; experiment: Potentiation of fluconazole-induced antifungal activity against Candida mycoderma at 4 times MIC after 24 hrs by two-fold serial dilution method; assay type: functional
[32] = system: Escherichia coli; experiment: Antibacterial activity against Escherichia coli JM109 after 24 hrs by two-fold serial dilution method; assay type: functional; conditions: JM109, 24 h
[33] = system: Staphylococcus aureus; experiment: Ratio of chloromycin MIC to compound MIC for Staphylococcus aureus ATCC 6538; assay type: functional
[34] = system: Pseudomonas aeruginosa; experiment: Ratio of chloromycin MIC to compound MIC for Pseudomonas aeruginosa ATCC 27853; assay type: functional
[35] = system: Saccharomyces cerevisiae; experiment: Ratio of fluconazole MIC to compound MIC for Saccharomyces cerevisiae; assay type: functional
[36] = system: Escherichia coli; experiment: Ratio of chloromycin MIC to compound MIC for Escherichia coli JM109; assay type: functional
[37] = system: Candida; experiment: Ratio of fluconazole MIC to compound MIC for Candida mycoderma; assay type: functional
[38] = system: Staphylococcus aureus; experiment: Ratio of norfloxacin MIC to compound MIC for Staphylococcus aureus ATCC 6538; assay type: functional
[39] = system: Bacillus subtilis; experiment: Potentiation of chloromycin-induced antibacterial activity against Bacillus subtilis ATCC 21216 at 2 times MIC after 24 hrs by two-fold serial dilution method; assay type: functional
[40] = system: Escherichia coli; experiment: Potentiation of chloromycin-induced antibacterial activity against Escherichia coli JM109 at 8 times MIC after 24 hrs by two-fold serial dilution method; assay type: functional
[41] = system: Candida; experiment: Potentiation of fluconazole-induced antifungal activity against Candida mycoderma at 2 times MIC after 24 hrs by two-fold serial dilution method; assay type: functional
[42] = system: Escherichia coli; experiment: Potentiation of norfloxacin-induced antibacterial activity against Escherichia coli JM109 at 4 times MIC after 24 hrs by two-fold serial dilution method; assay type: functional
[43] = system: Cyberlindnera jadinii; experiment: Potentiation of fluconazole-induced antifungal activity against Candida utilis at 4 times MIC after 24 hrs by two-fold serial dilution method; assay type: functional
[44] = system: Bacillus; experiment: Potentiation of chloromycin-induced antibacterial activity against Bacillus proteus ATCC 13315 at 4 times MIC after 24 hrs by two-fold serial dilution method; assay type: functional
[45] = system: Bacillus subtilis; experiment: Potentiation of norfloxacin-induced antibacterial activity against Bacillus subtilis ATCC 21216 at MIC after 24 hrs by two-fold serial dilution method; assay type: functional
[46] = system: Saccharomyces cerevisiae; experiment: Potentiation of fluconazole-induced antifungal activity against Saccharomyces cerevisiae at 2 times MIC after 24 hrs by two-fold serial dilution method; assay type: functional
[47] = system: Aspergillus flavus; experiment: Potentiation of fluconazole-induced antifungal activity against Aspergillus flavus at 2 times MIC after 24 hrs by two-fold serial dilution method; assay type: functional
[48] = system: Pseudomonas aeruginosa; experiment: Potentiation of chloromycin-induced antibacterial activity against Pseudomonas aeruginosa ATCC 27853 at 4 times MIC after 24 hrs by two-fold serial dilution method; assay type: functional
[49] = system: Micrococcus luteus; experiment: Potentiation of norfloxacin-induced antibacterial activity against Micrococcus luteus ATCC 4698 at MIC after 24 hrs by two-fold serial dilution method; assay type: functional
[50] = system: Candida albicans; experiment: Potentiation of fluconazole-induced antifungal activity against Candida albicans ATCC 76615 at MIC after 24 hrs by two-fold serial dilution method; assay type: functional

Compound | MIC [1] [mg/L] | fractional inhibitory concentration index (FICI) [3] | MIC [6] [mg/L] | fractional inhibitory concentration index (FICI) [7] | MIC [8] [mg/L] | MIC [9] [mg/L] | fractional inhibitory concentration index (FICI) [10] | MIC [11] [mg/L] | MIC [13] [mg/L] | fractional inhibitory concentration index (FICI) [14] | MIC [22] [mg/L] | MIC [23] [mg/L] | MIC [24] [mg/L] | MIC [27] [mg/L] | MIC [28] [mg/L] | MIC [30] [mg/L] | MIC [32] [mg/L] | further results
Fc1ccc(CN(Cc2nc3ccccc3[nH]2)c2cc(C(F)(F)F)cc(C(F)(F)F)c2)c(F)c1 | 32 (≈ 65.9 µM) | 0.25 | 16 (≈ 33 µM) | 0.5 | 8 (≈ 16.5 µM) | 32 (≈ 65.9 µM) | 0.25 | 16 (≈ 33 µM) | 32 (≈ 65.9 µM) | 0.375 | 16 (≈ 33 µM) | 32 (≈ 65.9 µM) | 16 (≈ 33 µM) | 8 (≈ 16.5 µM) | 16 (≈ 33 µM) | 16 (≈ 33 µM) | 16 (≈ 33 µM) | fractional inhibitory concentration index (FICI) [2]: 0.375; fractional inhibitory concentration index (FICI) [4]: 0.25; fractional inhibitory concentration index (FICI) [5]: 0.25; fractional inhibitory concentration index (FICI) [12]: 0.5; fractional inhibitory concentration index (FICI) [15]: 0.375; fractional inhibitory concentration index (FICI) [16]: 0.375; fractional inhibitory concentration index (FICI) [17]: 0.375; fractional inhibitory concentration index (FICI) [18]: 0.25; fractional inhibitory concentration index (FICI) [19]: 0.25; fractional inhibitory concentration index (FICI) [20]: 0.25; fractional inhibitory concentration index (FICI) [21]: 0.25; fractional inhibitory concentration index (FICI) [25]: 0.25; fractional inhibitory concentration index (FICI) [26]: 0.375; fractional inhibitory concentration index (FICI) [29]: 0.25; fractional inhibitory concentration index (FICI) [31]: 0.25
FC(F)(F)c1cc(NCc2nc3ccccc3[nH]2)cc(C(F)(F)F)c1 | 2 (≈ 5.57 µM) |  | 2 (≈ 5.57 µM) |  | 8 (≈ 22.3 µM) | 2 (≈ 5.57 µM) |  | 8 (≈ 22.3 µM) | 8 (≈ 22.3 µM) |  | 2 (≈ 5.57 µM) | 16 (≈ 44.5 µM) | 4 (≈ 11.1 µM) | 2 (≈ 5.57 µM) | 4 (≈ 11.1 µM) | 2 (≈ 5.57 µM) | 2 (≈ 5.57 µM) | Ratio [33]: 4; Ratio [34]: 4; Ratio [35]: 8; Ratio [36]: 8; Ratio [37]: 2; Ratio [38]: 4
Cl.Cl.Fc1ccc(CN(Cc2nc3ccccc3[nH]2)c2cc(C(F)(F)F)cc(C(F)(F)F)c2)c(F)c1 | 16 | 0.25 | 8 | 0.375 | 8 | 16 | 0.25 | 8 | 16 | 0.25 | 8 | 16 | 16 | 8 | 8 | 16 | 32 | fractional inhibitory concentration index (FICI) [39]: 0.5; fractional inhibitory concentration index (FICI) [40]: 0.375; fractional inhibitory concentration index (FICI) [41]: 0.25; fractional inhibitory concentration index (FICI) [42]: 0.375; fractional inhibitory concentration index (FICI) [43]: 0.375; fractional inhibitory concentration index (FICI) [44]: 0.375; fractional inhibitory concentration index (FICI) [45]: 0.25; fractional inhibitory concentration index (FICI) [46]: 0.375; fractional inhibitory concentration index (FICI) [47]: 0.375; fractional inhibitory concentration index (FICI) [48]: 0.375; fractional inhibitory concentration index (FICI) [49]: 0.25; fractional inhibitory concentration index (FICI) [50]: 0.375
